This is an account of results in ChEMBL document CHEMBL5705907 (BMC Rheumatol, 2018).

Usually IC50 stands for the concentration at which inhibition is half-maximal.

Assay [1] relates to Rattus norvegicus. The experiment in a line: Antiarthritic activity in adjuvant-induced arthritis Lewis rat model at 3 to 10 mg/kg, po administered for 10 days and measured on day 17 by microCT-scanning analysis. It counts as functional, organism-based. The conditions noted are these: dose 3-10 mg/kg, time 17.0 day. The gist of the method: (§1)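 Lewis rats with adjuvant-induced arthritis were given vehicle or drug by oral gavage twice daily for 10 days (Day 7–Day 17 post immunization). On Day 17 they were exsanguinated by cardiac puncture under isoflurane. Left rear paws were μCT-scanned, and bone volume and density were determined in a 360 μm vertical section through the tarsal region. Groups were compared with vehicle by Dunnett's test.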

Assay [2] has as its system Rattus norvegicus. The experiment in a line: Antiarthritic activity in adjuvant-induced arthritis Lewis rat model assessed as reduction in paw swelling at 5 to 10 mg/kg, po administered for 10 days and measured on day 17. It counts as functional. Further details: scale not given: the % may be the effect or the level left. The conditions noted are these: dose 5-10 mg/kg, time 17 day. The gist of the method:
(§2)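 In rats with adjuvant-induced arthritis, vehicle or drug was given by oral gavage BID for 10 days (Day 7–Day 17 after immunization). Paw swelling was measured by water-displacement plethysmography every other day up to Day 17. Treatment groups were compared with vehicle by Dunnett's multiple comparison test.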

In assay [3] the test system is Rattus norvegicus. The assay can be described thus: Antiarthritic activity in adjuvant-induced arthritis Lewis rat model assessed as bone destruction by measuring reduction in bone volume at 10 mg/kg, po administered for 10 days and measured on day 17 by microCT-scanning analysis. The assay is classed as functional. On the set-up: scale not given: the % may be the effect or the level left. The conditions noted are these: time 17 day. The gist of the method: (§3)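 Rats dosed by oral gavage twice daily (BID) with vehicle or drug for 10 days (Day 7–Day 17 post immunization). On Day 17, rats exsanguinated by cardiac puncture under isoflurane; left rear paw scanned by μCT. Bone volume and density determined in a 360 μm vertical section encompassing the tarsal region. Each group compared with vehicle by Dunnett's multiple comparison test.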

The subject of assay [4] is Rattus norvegicus. The experiment in a line: Antiarthritic activity in adjuvant-induced arthritis Lewis rat model assessed as improvement in cartilage damage at 3 to 10 mg/kg, po administered for 10 days and measured on day 17 by microCT-scanning analysis. It counts as functional, organism-based. The conditions noted are these: dose 3-10 mg/kg, time 17.0 day.
Assay [5] has as its system Rattus norvegicus. The assay can be described thus: Antiarthritic activity in adjuvant-induced arthritis Lewis rat model assessed as improvement in bone erosion at 3 to 10 mg/kg, po administered for 10 days and measured on day 17 by microCT-scanning analysis. The conditions noted are these: dose 3-10 mg/kg, time 17.0 day.
Assay [6] has as its system Rattus norvegicus. The assay can be described thus: Antiarthritic activity in adjuvant-induced arthritis Lewis rat model assessed as bone destruction by measuring reduction in bone volume at 1 mg/kg, po administered for 10 days and measured on day 17 by microCT-scanning analysis. The conditions noted are these: time 17 day. Further details: scale not given: the % may be the effect or the level left. It counts as functional. The gist of the method: as §3

Assay [7] relates to Rattus norvegicus. The assay can be described thus: Antiarthritic activity in adjuvant-induced arthritis Lewis rat model assessed as bone destruction by measuring reduction in bone volume at 3 mg/kg, po administered for 10 days and measured on day 17 by microCT-scanning analysis. The assay is classed as functional. Further details: scale not given: the % may be the effect or the level left. The conditions noted are these: time 17 day. The gist of the method:
as §1

Assay [8] relates to Rattus norvegicus. The experiment in a line: Antiarthritic activity in adjuvant-induced arthritis Lewis rat model assessed as improvement in synovial hypertrophy at 3 to 10 mg/kg, po administered for 10 days and measured on day 17 by microCT-scanning analysis. It counts as functional, organism-based. The conditions noted are these: dose 3-10 mg/kg, time 17.0 day.
Assay [9] deals with Cyclin-dependent kinase 11B (Homo sapiens, UniProt P21127). The assay can be described thus: Inhibition of CDK11 (unknown origin) by TR-FRET assay.
A further assay deals with Blood. The experiment in a line: Ex-vivo inhibition of JAK1 in human blood assessed as reduction in IL-6-induced STAT3 phosphorylation at 36 mg/kg, po measured after 12 hrs. The assay is classed as functional, organism-based. The method, boiled down:
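Blood was drawn into sodium heparin tubes at 0, 1, 6 and 12 h after an oral dose. It was stimulated with recombinant human IL-6 (400 ng/ml) for 10 min at 37°C and surface-stained for CD14/CD3 on ice. Samples were lysed/fixed, frozen at −70°C, permeabilized, and stained for pSTAT3 for flow cytometry. Percent inhibition used geometric means of induced minus baseline pSTAT relative to pre-dose.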

Assay [10] deals with Rattus norvegicus. The assay can be described thus: Antiarthritic activity in adjuvant-induced arthritis Lewis rat model assessed as improvement in bone erosion at 3 to 10 mg/kg, po administered for 10 days and measured on day 17 by microCT-scanning analysis. It counts as functional, organism-based. The settings on record: dose 3-10 mg/kg, time 17.0 day.
The test system of assay [11] is Rattus norvegicus. The assay can be described thus: Antiarthritic activity in adjuvant-induced arthritis Lewis rat model assessed as bone destruction by measuring reduction in bone volume at 0.1 mg/kg, po administered for 10 days and measured on day 17 by microCT-scanning analysis. The assay is classed as functional. Further details: scale not given: the % may be the effect or the level left. The settings on record: time 17 day. The method, boiled down:
as §1

Assay [12] relates to Rattus norvegicus. The assay can be described thus: Antiarthritic activity in adjuvant-induced arthritis Lewis rat model assessed as bone destruction by measuring reduction in bone volume at 0.3 mg/kg, po administered for 10 days and measured on day 17 by microCT-scanning analysis. The assay is classed as functional. On the set-up: scale not given: the % may be the effect or the level left. The settings on record: time 17 day. The method, boiled down:
as §3

A short description of assay [13]: Inhibition of ABL (unknown origin) by TR-FRET assay. Further details: species or system Homo sapiens.
Assay [14] concerns Rattus norvegicus. The assay can be described thus: Antiarthritic activity in adjuvant-induced arthritis Lewis rat model assessed as improvement in cartilage damage at 3 to 10 mg/kg, po administered for 10 days and measured on day 17 by microCT-scanning analysis. The conditions noted are these: dose 3-10 mg/kg, time 17.0 day.
Assay [15] deals with Rattus norvegicus. The experiment in a line: Antiarthritic activity in adjuvant-induced arthritis Lewis rat model assessed as improvement in synovial hypertrophy at 3 to 10 mg/kg, po administered for 10 days and measured on day 17 by microCT-scanning analysis. The conditions noted are these: dose 3-10 mg/kg, time 17.0 day.
In assay [16] the test system is Rattus norvegicus. The experiment in a line: Antiarthritic activity in adjuvant-induced arthritis po dosed Lewis rat model assessed as bone destruction by measuring reduction in bone volume administered for 10 days and measured on day 17 by microCT-scanning analysis. The conditions noted are these: dose 0.1-10 mg/kg, time 17.0 day. The assay is classed as functional, organism-based. The method, boiled down: as §1

Assay [17] has as its target AMP-activated protein kinase, AMPK. The experiment in a line: Inhibition of AMPK (unknown origin) by TR-FRET assay. The assay is classed as protein-complex assay, Homo sapiens. A general note: Time-resolved FRET reads energy transfer from a long-lived donor to a nearby acceptor.
In assay [18] the test system is Rattus norvegicus. The assay can be described thus: Antiarthritic activity in adjuvant-induced arthritis Lewis rat model assessed as reduction in paw swelling administered for 10 days and measured on day 17. The assay is classed as functional, organism-based. The settings on record: time 17.0 day. The gist of the method: as §2

Molecules are shown by their SMILES. The source made the active and inactive calls. The rule behind the calls is not given here. A value given as a limit tells only on which side of the number the result lay.

Sequence of Cyclin-dependent kinase 11B (P21127 whole entry): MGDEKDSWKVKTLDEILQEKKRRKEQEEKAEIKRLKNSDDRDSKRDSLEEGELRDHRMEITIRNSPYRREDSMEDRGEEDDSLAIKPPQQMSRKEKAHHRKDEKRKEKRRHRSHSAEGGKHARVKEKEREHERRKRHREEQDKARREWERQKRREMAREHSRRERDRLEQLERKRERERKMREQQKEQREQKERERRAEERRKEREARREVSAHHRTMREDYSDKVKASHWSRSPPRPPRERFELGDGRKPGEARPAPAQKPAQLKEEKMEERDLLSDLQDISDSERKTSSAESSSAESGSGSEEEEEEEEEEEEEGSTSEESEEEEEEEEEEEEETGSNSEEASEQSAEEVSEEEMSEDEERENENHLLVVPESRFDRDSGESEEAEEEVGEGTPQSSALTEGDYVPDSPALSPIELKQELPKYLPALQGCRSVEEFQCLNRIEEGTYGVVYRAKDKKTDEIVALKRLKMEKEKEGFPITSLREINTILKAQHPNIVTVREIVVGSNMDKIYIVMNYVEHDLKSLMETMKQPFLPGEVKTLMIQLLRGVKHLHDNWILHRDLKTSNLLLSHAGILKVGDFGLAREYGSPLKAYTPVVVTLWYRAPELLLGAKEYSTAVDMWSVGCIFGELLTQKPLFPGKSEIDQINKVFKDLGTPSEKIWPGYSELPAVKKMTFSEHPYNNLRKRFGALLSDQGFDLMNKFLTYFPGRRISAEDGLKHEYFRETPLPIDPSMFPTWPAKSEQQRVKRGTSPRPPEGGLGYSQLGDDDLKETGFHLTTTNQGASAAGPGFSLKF

As to `C[C@@H]1CCN(C(=O)CC#N)C[C@@H]1N(C)c1ncnc2[nH]ccc12` [TOFACITINIB], the outcome in the assay with Rattus norvegicus [1] was Active. The Activity with Rattus norvegicus [2] is on record as more than 60%.

With `CC[C@@H]1CN(C(=O)NCC(F)(F)F)C[C@@H]1c1cnc2cnc3[nH]ccc3n12` [UPADACITINIB], the Activity in the assay on Rattus norvegicus [3] was 89%; in the assay with Rattus norvegicus [6] it was 63%; in the assay on Rattus norvegicus [7] it was 96%; in the assay with Rattus norvegicus [11] it was 26%; in the assay with Rattus norvegicus [12] it was 16%; with Rattus norvegicus [16], “Dose-Dependent Effect”. The Activity in the assay on Rattus norvegicus [2] is listed as more than 60%. Further, the result in the assay with Rattus norvegicus [4], with Rattus norvegicus [5], with Rattus norvegicus [8], in the assay on Rattus norvegicus [10], with Rattus norvegicus [14] and in the assay with Rattus norvegicus [15] was Active. Also, the outcome in the assay on Rattus norvegicus [18] was Active. In addition, the IC50 was more than 10 µM in assay [9], more than 10 µM in [13] and more than 4.5 µM in assay [17]. Besides, the inhibition result with Blood was “Active”.
